# Compound activity as filed in PubChem BioAssay.
# This is a sample that favours compounds with a hit; in the whole collection about 3.7% have one here.
# KCNQ1 act: potentiates or activates the human KCNQ1 potassium channel | AID 2648 | P51787 | B-score at 10 µM | 310,000 compounds, 0.35% hits | CHO-K1 KCNQ1, thallium flux FluxOR fluorescence; hits give high values;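 active = fluorescence ratio B-score, a plate-corrected score, at least three library SD, with initial intensity B-score within 5 SD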
#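 Assay system: CHO-K1 cells stably expressing KCNQ1; Medium: assay buffer with matched DMSO; Also added: K+/Tl+ depolarizing stimulus; Dosing: single dose; Timing: dye 90 min, compound 20 min, room temperature; Measured by: kinetic FluxOR thallium fluorescence, 10-s 1-Hz baseline, 110-s post-stimulus read; Read-out: peak-minus-minimum fluorescence over initial fluorescence, negative-control normalized, B-scored.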
# Kir21 block: Kir2.1 (mouse) channel inhibition; P35561; HEK293-Kir2.1, FluxOR thallium flux fluorescence; hits give low values; B-score at 10 µM; 310,000 compounds, 0.85% hits;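 active = fluorescence ratio B-score at or below minus 3 SD of library scores, with starting-brightness B-score within 2 SD, cut at about -4.2 in these data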;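 note: channel flux triggered by added potassium and thallium sulfate stimulus; B-score of peak minus minimum fluorescence over baseline after thallium stimulus; more negative B-score means stronger Kir2.1 block with less thallium influx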
# KCNQ1 block: human KCNQ1 channel inhibition; B-score at 10 µM; 310,000 compounds, 1.3% hits; P51787; CHO-K1 KCNQ1, FluxOR thallium flux fluorescence; hits give high values;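 active = compounds whose thallium flux B-score, printed positive for inhibition, exceeds three library SD while starting fluorescence stays within three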;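 note: channel opened by potassium depolarization with thallium stimulus after 20 min compound exposure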
# KCNK9 inh: inhibitors of human KCNK9 two-pore domain potassium channel | Q9NPC2 | B-score at 10 µM | HEK293 KCNK9, FluxOR thallium flux fluorescence; hits give low values | 310,000 compounds, 1.2% hits;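 active = ratio B-score over 3 SD below the library mean, with starting fluorescence within 5 SD of its mean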;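 note: negative B-score means less thallium flux so channel inhibition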
# KCNK3 block: human KCNK3 channel inhibition, primary screen; O14649; CHO-KCNK3 thallium flux, FluxOR fluorescence; hits give low values; B-score at 10 µM; 340,000 compounds, 0.84% hits; AID 602410;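 active = B-score under library mean minus 4 SD, starting fluorescence ratio at most library mean plus 5 SD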;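 note: more negative B-score means stronger inhibition of thallium flux through KCNK3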
# Target sequence (O14649 whole entry, looked up): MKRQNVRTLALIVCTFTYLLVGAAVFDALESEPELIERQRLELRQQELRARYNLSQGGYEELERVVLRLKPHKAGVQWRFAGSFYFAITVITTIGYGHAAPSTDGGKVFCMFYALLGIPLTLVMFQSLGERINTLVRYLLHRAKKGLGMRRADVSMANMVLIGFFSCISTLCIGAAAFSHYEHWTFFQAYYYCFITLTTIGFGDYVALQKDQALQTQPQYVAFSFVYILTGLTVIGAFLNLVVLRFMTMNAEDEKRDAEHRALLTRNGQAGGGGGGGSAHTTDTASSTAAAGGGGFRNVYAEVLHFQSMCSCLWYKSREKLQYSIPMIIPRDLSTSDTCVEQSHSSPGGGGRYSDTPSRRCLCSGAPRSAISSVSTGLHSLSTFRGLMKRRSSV
# hERG rescue: compounds protecting human hERG from proarrhythmic drug block; Q12809; AID 1511; CHO-hERG, FluxOR thallium flux, dofetilide IC70 present; activation (rescue from dofetilide block), less the hit threshold, % at 10 µM; 310,000 compounds, 0.51% hits;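 active = activation above the mean of controls blocked by dofetilide plus 5 SD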;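 note: thallium influx through hERG after potassium depolarization seen as dye fluorescence rise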
# KCNK9 inh conf: human KCNK9 inhibitor confirmation | shares compounds with KCNK9 inh | HEK293 KCNK9 cells, FluxOR thallium flux fluorescence | inhibition, % at 10 µM | 4,900 compounds, 43% hits;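 active = thallium signal inhibited by more than 5 SD of the compound-free buffer control wells, on both duplicate plates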
# Kir2-1 spec: mouse Kir2.1 off-target activity of KCNK9 modulators | shares compounds with KCNK9 inh | Kir2.1 cells, FluxOR thallium flux fluorescence | inhibition, % at 10 µM | 4,900 compounds, 4% hits | AID 492993;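 active = thallium signal drop more than 5 SD beyond the mean of the no-compound control wells, seen in both duplicate plates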;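 note: signal is fluorescence rise after thallium addition divided by baseline fluorescence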
# KCNK9 uninduced: second check of KCNK9 modulator effects in non-induced HEK293 cells. shares compounds with KCNK9 inh. FluxOR thallium flux. inhibition, % at 10 µM. 4,900 compounds, 40% hits. AID 492997;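 active = thallium signal drop beyond 5 SD of the untreated control mean, on both duplicate plates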
# KCNK3 inh conf: confirmation of human KCNK3 two-pore domain potassium channel inhibitors; shares compounds with KCNK3 block; CHO-KCNK3 thallium flux, FluxOR fluorescence; 0% buffer, 100% carvedilol maximal block; 2,400 compounds, 99% hits; AID 651638; ratio percent of control, % at 10 µM;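 active = ratio percent of control, averaged over triplicates, above buffer control mean plus 5 SD, cut at about 64% in these data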;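 note: ratio is the fluorescence rise from min to max over baseline after thallium stimulus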
# KCNK3 uninduced: activity in cells without induced KCNK3 expression; 2,400 compounds, 40% hits; shares compounds with KCNK3 block; AID 651747; thallium flux ratio (lower = more inhibition) at 10 µM; non-induced KCNK3 parental cells, FluxOR thallium flux; hits give low values;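 active = thallium flux ratio, averaged over three wells, more than 5 SD below the buffer control mean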;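 note: host cells are CHO cells without KCNK3 induction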
# A number is an active result; - = inactive; . = not tested or not shown.
SMILES,KCNQ1 act,Kir21 block,KCNQ1 block,KCNK9 inh,KCNK3 block,hERG rescue,KCNK9 inh conf,Kir2-1 spec,KCNK9 uninduced,KCNK3 inh conf,KCNK3 uninduced
COc1cccc(C(=O)Nc2cccc(-c3nnc(-c4ccccc4)o3)c2)c1,-,-,-,-8.4,-10,-,46%,-,30%,103,0.15
COc1ccc(F)cc1S(=O)(=O)N1CCN(c2ccccn2)CC1,-,-,-,-,-,-,.,.,.,.,.
COc1cccc(C(=O)C2CCCN(Cc3cccc(-n4cccn4)c3)C2)c1 (stereo not drawn),-,-,-,-,-,-,-,-,-,.,.
O=C(Nc1cccc(-c2cn3c(n2)SCC3)c1)c1ccc(Br)o1,-,-,-,-10,-,-,37%,-,-,109,-
CCCc1nc(SCC(=O)c2ccc(OC)cc2)c2ccccc2n1,-,-,-,-18.6,-10.9,-,78.0%,-,27.0%,107.7,0.158
COc1cc2c(cc1OC)CN(C(=O)c1oc3ccccc3c1C)CC2,-,-,-,-9.92,-9.99,-,33.5%,-,33.0%,100.0,-
CC(C)N1CCN(Cc2ccc(-c3ccccc3Cl)o2)CC1CCO (stereo not drawn),-,-,-,-,-,-,.,.,.,.,.
COc1ccc(/C=C/C(=O)O)cc1S(=O)(=O)N1CCC(C)CC1,-,-,-,-,-,-,.,.,.,.,.
O=C(NCCCCc1ccccc1)Nc1ccc(F)cc1,-,-,-,-,-,-,.,.,.,.,.
C/C(N=Nc1nc2ccccc2s1)=N\Nc1ccccc1O,-,-,-,-,-,-,.,.,.,.,.
Cc1ccc([N+](=O)[O-])cc1-c1[nH]c(-c2ccc(O)c(O)c2)nc1-c1ccccc1,-,-,-,-9,-9.8,-,40%,-,-,111,-
CC(C)C(=O)N1CCN(c2nc(-c3ccccc3)c3c(c2C#N)CCCC3)CC1,-,-,-,-8.6,-,-,40%,-,-,.,.
COc1ccccc1NS(=O)(=O)c1ccc(O)c(C(=O)OCc2cccc([N+](=O)[O-])c2)c1,-,-,-,-9.18,-8.83,-,-,-,28.5%,99.0,-
CCCc1cc(C(=O)Cc2ccc(F)cc2)c(O)cc1O,-,-,-,-10,-8.8,-,60%,-,38%,108,-
COc1cccc(C(=O)NCC(c2cccs2)N2CCc3ccccc32)c1 (stereo not drawn),-,-,-,-17,-14,-,56%,-,37%,135,0.12
COc1cccc(-c2nn(-c3ccccc3)cc2/C=C\C(=O)c2cccs2)c1,-,-,-,-9.47,-11.5,-,39.0%,-,30.5%,88.7,-
CCOC(=O)c1nn(-c2cccc(OC)c2)c(-c2ccccc2)c1C(=O)c1ccccc1,-,-,-,-10.1,-9.26,-,50.5%,-,-,113.0,0.138
COc1ccc(N(CC(=O)O)S(=O)(=O)c2ccc(C)cc2)cc1Cl,-,-,-,-,-,-,.,.,.,.,.
COc1ccc(C(=O)OCC(=O)Nc2cccc(S(=O)(=O)NC3=NCCCCC3)c2)cc1[N+](=O)[O-],.,.,.,.,-,.,.,.,.,.,.
O=C(CSc1nnc(CNC(=O)c2c(F)cccc2F)o1)NCC1CCCO1 (stereo not drawn),-,-,-,-,-,-,.,.,.,.,.
CCOC(=O)C(C)Sc1cc(CS(=O)(=O)c2ccccc2)nc(-c2ccccc2)n1 (stereo not drawn),-,-,-,-10.3,-8.76,-,58.0%,-,28.0%,125.0,-
